Calls of active or inactive are those of the source. No cut-off for these calls is given here.
How the values were obtained:
[1] = Growth inhibition of patient derived CLL cells after 48 hrs by annexin V-FITC staining based flow cytometric analysis; type: functional; conditions: Homo sapiens, CLL-CII
Procedure, shortened: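 Freshly isolated primary CLL cells (10⁶/mL) in RPMI with 10% foetal calf serum, L-glutamine, penicillin and streptomycin, 37 °C, 5% CO₂, exposed to inhibitor for 48 h. Cells labelled with CD19-APC and annexin V-FITC; apoptosis quantified by flow cytometry in CD19+ cells. LD50 is the concentration killing 50% of CLL cells.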

[2] = target: Vascular endothelial growth factor receptor 2 (Homo sapiens) (UniProt P35968); assay: Inhibition of recombinant human KDR 790 to end residues ) using myelin basic protein as substrate incubated for 40 mins by scintillation counting method
Procedure, shortened: (§1)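 The 60-kinase diversity panel was run as a radiometric assay with ATP at each kinase's Km(app). Compound was tested at one fixed concentration across all kinases.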

Homo sapiens = species on record: Homo sapiens; assay: Selectivity index, ratio of Ki for inhibition of recombinant human full length […]
[3] = target: Tyrosine-protein kinase Fyn (Homo sapiens) (UniProt P06241); assay: Inhibition of recombinant human full length FYN using KVEKIGEGTYGVVYK as substrate incubated for 40 mins by scintillation counting method; procedure, shortened: as §1
A2780 [4] = assay: Induction of apoptosis in human A2780 cells assessed as late apoptotic cells at 0.5 uM after 24 hrs by Annexin V-FITC/PI staining based flow cytometric analysis (reference value: 2.8%); type: functional
Procedure, shortened: (§2)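 A2780 cells cultured 24 h in medium alone or with varying inhibitor concentrations, then stained with FITC-annexin V/PI per kit protocol and analysed by flow cytometry. Run in triplicate and repeated at least twice; significance by one-way ANOVA, p < 0.01.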

A2780 [5] = assay: Induction of apoptosis in human A2780 cells assessed as late apoptotic cells at 1 uM after 24 hrs by Annexin V-FITC/PI staining based flow cytometric analysis (reference value: 2.8%); type: functional; procedure, shortened: as §2
A2780 [6] = assay: Induction of apoptosis in human A2780 cells assessed as viable cells at 2 uM after 24 hrs by Annexin V-FITC/PI staining based flow cytometric analysis (reference value: 92%); type: functional; conditions: read-out: Activity; procedure, shortened: as §2
A2780 [7] = assay: Induction of apoptosis in human A2780 cells assessed as late apoptotic cells at 5 uM after 24 hrs by Annexin V-FITC/PI staining based flow cytometric analysis (reference value: 2.8%); type: functional; procedure, shortened: as §2
A2780 [8] = assay: Induction of cell cycle arrest in human A2780 cells assessed as accumulation at pre-G1 phase at 0.5 uM after 24 hrs by propidium iodide staining based flow cytometric analysis (reference value: 1.2%); type: functional
A2780 [9] = assay: Induction of cell cycle arrest in human A2780 cells assessed as accumulation at G1/G0 phase at 0.5 uM after 24 hrs by propidium iodide staining based flow cytometric analysis (reference value: 56.7%); type: functional
Procedure, shortened: (§3)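 4 × 10⁵ A2780 cells cultured 24 h in medium alone or with varying inhibitor concentrations, harvested into hypotonic fluorochrome solution (0.1% sodium citrate, 0.1% Triton X-100, propidium iodide, 100 ug/ml RNase A), and DNA content analysed by flow cytometry. Representative of three independent experiments.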

A2780 [10] = assay: Induction of cell cycle arrest in human A2780 cells assessed as accumulation at S phase at 0.5 uM after 24 hrs by propidium iodide staining based flow cytometric analysis (reference value: 20%); type: functional; procedure, shortened: as §3
A2780 [11] = assay: Induction of cell cycle arrest in human A2780 cells assessed as accumulation at G2/M phase at 0.5 uM after 24 hrs by propidium iodide staining based flow cytometric analysis (reference value: 21.6%); type: functional; procedure, shortened: as §3
A2780 [12] = assay: Induction of cell cycle arrest in human A2780 cells assessed as accumulation at G1/G0 phase at 2 uM after 24 hrs by propidium iodide staining based flow cytometric analysis (reference value: 56.7%); type: functional; procedure, shortened: as §3
A2780 [13] = assay: Induction of cell cycle arrest in human A2780 cells assessed as accumulation at G2/M phase at 2 uM after 24 hrs by propidium iodide staining based flow cytometric analysis (reference value: 21.6%); type: functional; procedure, shortened: as §3
A2780 [14] = assay: Induction of cell cycle arrest in human A2780 cells assessed as accumulation at S phase at 5 uM after 24 hrs by propidium iodide staining based flow cytometric analysis (reference value: 20%); type: functional; procedure, shortened: as §3
A2780 [15] = assay: Induction of cell cycle arrest in human A2780 cells assessed as accumulation at pre-G1 phase after 24 hrs by propidium iodide staining based flow cytometric analysis; type: functional; conditions: dose 0.5-5 µM; procedure, shortened: as §3

Sequence of Vascular endothelial growth factor receptor 2 (Homo sapiens) (P35968 whole entry): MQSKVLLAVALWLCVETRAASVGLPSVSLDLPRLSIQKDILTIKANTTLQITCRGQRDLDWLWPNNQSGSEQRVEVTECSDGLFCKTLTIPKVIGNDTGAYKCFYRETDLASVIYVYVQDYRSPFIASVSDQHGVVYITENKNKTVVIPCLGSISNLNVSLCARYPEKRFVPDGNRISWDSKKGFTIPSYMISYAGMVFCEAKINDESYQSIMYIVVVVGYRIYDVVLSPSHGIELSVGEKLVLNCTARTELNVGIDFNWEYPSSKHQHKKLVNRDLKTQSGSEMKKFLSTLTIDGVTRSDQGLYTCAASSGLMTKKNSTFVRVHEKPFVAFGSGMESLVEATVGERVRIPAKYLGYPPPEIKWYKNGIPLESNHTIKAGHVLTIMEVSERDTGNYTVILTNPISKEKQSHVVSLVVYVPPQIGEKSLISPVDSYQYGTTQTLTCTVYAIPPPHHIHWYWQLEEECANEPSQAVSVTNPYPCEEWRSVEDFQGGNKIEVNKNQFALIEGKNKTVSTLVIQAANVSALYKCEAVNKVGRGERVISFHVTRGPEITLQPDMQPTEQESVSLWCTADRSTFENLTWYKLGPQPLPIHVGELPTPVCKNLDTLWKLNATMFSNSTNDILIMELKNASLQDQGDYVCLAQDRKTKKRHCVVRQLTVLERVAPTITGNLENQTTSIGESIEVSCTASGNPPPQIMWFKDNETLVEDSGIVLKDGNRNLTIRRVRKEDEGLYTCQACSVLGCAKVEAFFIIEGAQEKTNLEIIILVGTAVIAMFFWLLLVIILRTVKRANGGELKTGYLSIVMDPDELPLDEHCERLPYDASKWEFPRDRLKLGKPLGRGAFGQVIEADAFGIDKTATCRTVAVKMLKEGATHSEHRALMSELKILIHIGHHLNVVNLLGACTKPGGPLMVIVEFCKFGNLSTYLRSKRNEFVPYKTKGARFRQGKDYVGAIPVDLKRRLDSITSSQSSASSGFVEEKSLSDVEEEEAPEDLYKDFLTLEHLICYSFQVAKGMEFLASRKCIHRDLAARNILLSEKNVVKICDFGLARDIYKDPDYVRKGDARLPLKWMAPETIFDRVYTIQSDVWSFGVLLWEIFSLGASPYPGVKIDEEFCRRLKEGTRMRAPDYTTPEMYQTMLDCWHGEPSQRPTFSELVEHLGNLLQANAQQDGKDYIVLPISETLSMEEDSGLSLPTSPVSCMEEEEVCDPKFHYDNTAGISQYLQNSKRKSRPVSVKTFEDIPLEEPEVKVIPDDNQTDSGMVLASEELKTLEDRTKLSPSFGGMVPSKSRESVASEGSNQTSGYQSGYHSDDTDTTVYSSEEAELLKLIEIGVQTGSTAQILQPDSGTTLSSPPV
Sequence of Tyrosine-protein kinase Fyn (Homo sapiens) (P06241 2-537 limits assumed): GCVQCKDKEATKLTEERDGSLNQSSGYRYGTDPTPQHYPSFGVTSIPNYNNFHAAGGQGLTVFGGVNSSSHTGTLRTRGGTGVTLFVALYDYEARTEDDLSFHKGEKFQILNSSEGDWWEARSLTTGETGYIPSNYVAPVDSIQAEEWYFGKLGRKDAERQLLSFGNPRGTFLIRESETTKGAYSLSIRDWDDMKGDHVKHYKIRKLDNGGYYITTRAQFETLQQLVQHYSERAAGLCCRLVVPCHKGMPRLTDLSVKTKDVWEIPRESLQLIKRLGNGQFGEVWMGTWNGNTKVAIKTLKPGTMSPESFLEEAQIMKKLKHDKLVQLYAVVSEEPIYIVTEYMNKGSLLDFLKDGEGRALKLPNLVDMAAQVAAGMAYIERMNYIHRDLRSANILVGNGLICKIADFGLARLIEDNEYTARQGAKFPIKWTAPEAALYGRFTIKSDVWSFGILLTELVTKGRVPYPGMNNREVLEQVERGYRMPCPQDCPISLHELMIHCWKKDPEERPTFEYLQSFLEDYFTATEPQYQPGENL

inhibition [2]: Active
Ratio Ki (Homo sapiens): 100
inhibition [3]: Active
SMILES: CNc1nc(C)c(-c2nc(Nc3cccc(N4CCN5CCC4CC5)c3)ncc2C)s1
GI50 [1]: 1500 nM
Activity (A2780 [4]): 6.2%
Activity (A2780 [5]): 13.1%
viability at 2 µM (A2780 [6]): 67.9%
Activity (A2780 [7]): 47.2%
Activity (A2780 [8]): 2%
Activity (A2780 [9]): 59.8%
Activity (A2780 [10]): 15.3%
Activity (A2780 [11]): 22.2%
Activity (A2780 [12]): 24.3%
Activity (A2780 [13]): 56.5%
Activity (A2780 [14]): 10.8%
Activity (A2780 [15]): Dose-Dependent Effect
